Screening results: PubChem, several laboratories
SR-BI DiI-HDL act – activators of SR-BI mediated HDL lipid uptake. CHO ldlA[mSR-BI] cells, DiI-HDL uptake fluorescence, 3 h; 100 = double the neutral-control signal. activation, % at 12.5 µM. actives 0.096% (n = 320,000);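 active = mean replicate activation of at least 60% and every replicate at or above 60%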;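 also: 0% = median plate neutral-control signal and 100% = twice that signal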
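material = CHO ldlA[mSR-BI] cells | medium = Ham's F12 with 0.5% BSA, HEPES 25 mM, pH 7.4 | reagent = fluorescent DiI-HDL, 10 µg/mL final | compound dosing = single-point compound dose | incubation = 3 h, 37 °C | measured by = bottom-read fluorescence, 550/595 nm | measure = HDL uptake via cellular fluorescence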
PKA-R2B activ – activates the human PKA-R2B holoenzyme complex. P22694+P31323. PKA-R2B holoenzyme dissociation, Cy5-IP20 fluorescence polarization; R2B truncated from residue 108, S112A mutant; 0% DMSO only, 100% 113 µM cGMP. activation, % at 11.4 µM. actives 0.079% (n = 340,000);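 active = activation above a cutoff set at the mean over all compounds plus 3 SD, cut at about 18% in these data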;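 also: higher means more holoenzyme dissociation and a rise in polarization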
Vif inh – HIV Vif inhibition; inhibition, % at 7.49 µM; actives 0.35% (n = 340,000); HEK293T cells, Vif self-association by quenched fluorescence, imaging, 24 h; in the data active = inhibition above about 50%, passing the limit was not always enough
PKA-R1A activ – activators of PKA-R1A complex; P00514+P68181; PKA-R1A dissociation, Cy5-IP20 fluorescence polarization; scaled: DMSO 0%, 113 µM cGMP 100%; activation, % at 11.4 µM; actives 0.083% (n = 340,000); AID 504707;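 active = percent activation above the mean of all tested compounds plus 3 SD, cut at about 19% in these data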;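 also: higher means more PKAc released from R1A so a rise in polarization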
SR-BI DiI inh – blocks mouse SR-BI lipid uptake from DiI-HDL | Q61009 | ldlA[mSR-BI] CHO cells, DiI-HDL uptake fluorescence, 3 h | inhibition, % at 12.5 µM | actives 0.96% (n = 320,000) | AID 488896;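 active = mean replicate inhibition of at least 70% and a set share of replicates each scoring 70 or more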;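 also: 0% = median of neutral control wells and 100% = median of positive control wells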
Target sequence (Q61009 whole entry, looked up): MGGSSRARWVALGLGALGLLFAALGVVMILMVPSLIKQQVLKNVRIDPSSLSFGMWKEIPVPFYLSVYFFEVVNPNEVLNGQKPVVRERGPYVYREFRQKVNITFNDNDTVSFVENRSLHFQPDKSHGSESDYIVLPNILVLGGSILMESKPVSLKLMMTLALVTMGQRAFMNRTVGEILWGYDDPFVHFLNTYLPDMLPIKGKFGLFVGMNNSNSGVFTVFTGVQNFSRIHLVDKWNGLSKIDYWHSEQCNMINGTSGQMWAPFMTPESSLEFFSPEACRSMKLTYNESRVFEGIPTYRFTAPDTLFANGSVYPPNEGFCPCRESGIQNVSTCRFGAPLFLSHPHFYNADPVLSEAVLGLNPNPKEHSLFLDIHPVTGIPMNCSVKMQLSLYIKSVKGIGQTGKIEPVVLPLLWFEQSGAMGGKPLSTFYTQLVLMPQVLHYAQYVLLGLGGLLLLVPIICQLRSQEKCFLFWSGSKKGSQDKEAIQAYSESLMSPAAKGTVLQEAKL
* hit, by the source's call; / = not tested or not shown. Compounds with a hit are over-represented: about 1.4% of the library has one in this group of screens.

SMILES	SR-BI DiI-HDL act	PKA-R2B activ	Vif inh	PKA-R1A activ	SR-BI DiI inh
Cc1nc(N2CCOCC2)nc(N2CCN(c3ccccc3)CC2)c1[N+](=O)[O-]	-78	-1	-7	11	78*
CCN=C1S/C(=C\c2cc(Cl)c(OC)c(OC)c2)C(=O)N1CC	-77	-12	-3	-9	77*
O=C(c1cnn2c(C(F)(F)F)cc(-c3ccco3)nc12)N1CCc2ccccc2C1	-83	-1	/	9	83*
COc1ccc(C(=O)NCc2cn3c(C)csc3n2)cc1OC	-22	-13	-4	-8	22
Cc1ccc(CNC(=O)c2cc3c(-c4ccc(Cl)cc4)nn(C)c3s2)o1	-76	0	-30	9	76*
CCOc1ccc(C(=O)OCC(=O)N2CC(C)OC(C)C2)cc1OCC (centres undefined)	-10	2	11	6	10
Cn1c(=O)[nH]c(=O)c2c1nc([N+](=O)[O-])n2Cc1ccccc1	-5	1	99*	-3	5
COc1ccc(-c2ccc(C(=O)NCc3ccc(N4CCN(C)CC4)cc3)c3occc23)c(C)c1	/	/	-21	/	/
O=C(N/N=C/c1cn(-c2ccccc2)nc1-c1ccc(F)cc1)c1ccc(Br)o1	-87	7	/	-7	87*
CC(NC(=O)C1CCN(CCOc2ccc(Cl)cc2)CC1)c1cccc2ccccc12 (centres undefined)	/	/	66*	/	/
O=C(Nc1nccs1)c1ccc(-c2ccc(Cl)cc2)o1	-13	-3	-1	-2	13
O=C(NNC(=O)c1ccccc1Cl)c1cccs1	1	6	25	2	-1
CCc1ccc(NC(=O)CSc2nnc(CNC(=O)c3ccco3)o2)cc1	3	-7	-6	5	-3
O=C(N/N=C/c1cn(-c2ccccc2)nc1-c1cccnc1)c1ccc(F)cc1	-59	4	-3	4	59
Nc1cc[n+](CC(=O)c2ccc3c(c2)OCCO3)cc1	1	-8	82*	0	-1
CCCn1nc2cc(C(=O)NC3CCCc4ccccc43)ccc2c1OCC (centres undefined)	-65	-5	-3	-4	65
COc1cc(/C=C/C(=O)OCC(=O)c2c(N)n(C)c(=O)n(C)c2=O)ccc1O	-40	-6	-6	-16	40
O=C(NNC(=O)c1ccncc1)Nc1ccc(N=Nc2ccccc2)cc1	-72	2	-11	-8	72*
COc1cc(C(=O)N/N=C/c2sccc2C)cc(OC)c1OC	-59	-6	75*	-3	59
O=C(Nc1ccccc1)Nc1sccc1-c1nc2ccccc2s1	-60	/	-4	/	60
Cc1c2ccccc2c(C)c2c1ccc1ccccc12	-41	-5	-4	-6	41
C[C@H]1CCC(=O)N([C@H](CN=[N+]=[N-])Cc2ccccc2)CC1	26	-9	59*	8	-26
O=Cc1s/c(=N\S(=O)(=O)c2ccccc2)n(CCCCl)c1Cl	8	-13	57*	-4	-8
COc1ccc(C(=O)Nc2ccc(OC)c([N+](=O)[O-])c2)cc1Br	-60	-4	-2	0	68
COc1ccc(OC)c(NC(=O)c2sc3nc(Cc4ccccc4)cc(C(F)(F)F)c3c2N)c1	-71	3	9	1	71*
SMILES	SR-BI DiI-HDL act	PKA-R2B activ	Vif inh	PKA-R1A activ	SR-BI DiI inh
CN(C)c1ccc(/C=C2\SC(=O)N(CCc3nnc(N)s3)C2=O)cc1	/	-4	96*	-6	/
CCOc1ccc2[nH]c(C(=O)N/N=C/c3ccc(OC)cc3)cc2c1	-9	-4	/	-6	9
NC(=O)C1CCN(C(=O)c2ccc(Cl)c(S(=O)(=O)N3CCc4ccccc43)c2)CC1	/	-3	1	4	/
COc1cc(C(=O)Nc2cccc(NC(=O)c3cccs3)c2)cc(OC)c1OC	-78	0	2	-5	78*
CCOC(=O)N1CCN(C(=O)CSCc2ccc(Br)cc2)CC1	12	3	0	1	-12
Cc1cccc(C)c1NC(=O)C(NC=O)c1ccccc1Cl (centres undefined)	/	-12	-2	1	4
CCCCN1C(=O)/C(=C2/Sc3ccccc3N2C)S/C1=N\c1ncn[nH]1	-83	-2	3	-13	83*
O=C(Nc1ccccc1)c1ccc(-c2ccc([N+](=O)[O-])cc2)o1	/	8	-4	-4	/
COC(=O)c1ccc(NC(=S)NC2CCCCC2)cc1	-11	-2	-6	0	11
C/C=C(\C)C(=O)Nc1cccc(C2=NOC3(C2)C[C@@H](C(N)=O)N(C(=O)c2cc([N+](=O)[O-])cc([N+](=O)[O-])c2C)C3)c1 (some centres undefined)	-30	4	1	-9	30
CC1CCN(c2ccccc2NC(=O)c2ccc(C#N)cc2F)CC1	-77	/	2	/	77*
COc1cc(NC(=O)c2ccc3c(c2)OCCO3)ccc1NC(=O)c1cccs1	-74	-4	3	-7	74*
CCCCS(=O)(=O)N1CCCC(C(=O)NCCc2ccccc2)C1 (centres undefined)	-16	-13	2	-10	16
COc1ccccc1NC(=O)CON=C(N)CC(=O)NC1CCCCC1	16	-3	-3	-12	-16
COc1ccc(CN2C3CCC2CC(NC(=O)c2cc(OC)c(OC)c(OC)c2)C3)cc1 (centres undefined)	-5	1	63*	-5	5
CC(C)COC(=O)N1CCCCC1c1cc(C(=O)Nc2ccccc2)no1 (centres undefined)	/	/	-1	/	/
COC(=O)c1cc(NC(=O)c2cc(-c3ccc(Cl)cc3)oc2C(F)(F)F)ccc1N1CCOCC1	-68	0	3	-6	68
Cc1ccccc1N(C(=O)c1snc(C(N)=O)c1N)C(C)C(=O)NC1CCCCC1 (centres undefined)	-83	3	15	-8	83*
NC(=S)NN=C1CCC2(CCCCC2)CC1	-85	-5	13	1	85*
Cc1ccccc1N(C(=O)c1snc(C(N)=O)c1N)C(C(=O)NC1CCCCC1)c1ccc(O)cc1 (centres undefined)	/	-6	7	-1	/
CCCC(C)C(=O)Nc1nc(C)c(-c2csc(Nc3ccccc3OC)n2)s1 (centres undefined)	-84	-16	-2	12	84*
COc1ccc(COc2cc(-c3cccc(OC)c3)nc3ccc(NC(=O)c4ccc(C)cc4)cc23)cc1	-72	-12	-11	2	72*
CC(C)Cc1nnc(NC(=O)CCC(=O)N2CCN(c3ccc(F)cc3)CC2)s1	13	2	1	-5	-13
CCCCNc1ccc2c(c1)C1CC2CCN1C(=O)OCc1ccccc1 (centres undefined)	8	-13	-1	-8	-8
Cc1ccc(/C=N/NC(=O)c2ccc(-n3cnnn3)cc2)cc1	-13	-1	-2	-2	13
COc1ccc(-c2cnc3c(-c4ccc(F)cc4)cnn3c2N)cc1	-95	11	2	-3	95*
